The text below walks through data of ChEMBL document CHEMBL2040850, “Indole based cyclooxygenase inhibitors: synthesis, biological evaluation, docking and NMR screening” (Eur J Med Chem, 2012).

The target of test [1] is T1, Prostaglandin G/H synthase 2 (Homo sapiens) (UniProt P35354).
T1 sequence (whole entry): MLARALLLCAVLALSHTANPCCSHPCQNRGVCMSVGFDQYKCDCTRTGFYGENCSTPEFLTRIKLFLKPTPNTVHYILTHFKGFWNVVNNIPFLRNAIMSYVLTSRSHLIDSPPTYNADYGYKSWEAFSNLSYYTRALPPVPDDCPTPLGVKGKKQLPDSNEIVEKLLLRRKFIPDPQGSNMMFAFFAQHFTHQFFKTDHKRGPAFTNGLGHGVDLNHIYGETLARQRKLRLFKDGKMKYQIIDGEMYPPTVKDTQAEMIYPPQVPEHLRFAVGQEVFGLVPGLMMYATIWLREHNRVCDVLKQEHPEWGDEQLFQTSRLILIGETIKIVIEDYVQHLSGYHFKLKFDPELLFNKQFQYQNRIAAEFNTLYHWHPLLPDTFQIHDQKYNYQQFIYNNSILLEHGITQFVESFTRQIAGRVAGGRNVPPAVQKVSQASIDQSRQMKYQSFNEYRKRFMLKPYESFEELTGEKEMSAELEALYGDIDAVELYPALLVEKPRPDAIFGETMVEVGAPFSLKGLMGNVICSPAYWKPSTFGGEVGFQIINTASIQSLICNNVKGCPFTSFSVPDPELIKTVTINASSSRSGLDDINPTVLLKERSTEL
Kind of test: Inhibition of recombinant human COX2 assessed as PGF2alpha formation at 50 uM by enzyme immunoassay.

In test [2] the target is Prostaglandin G/H synthase 1 (Ovis aries) (UniProt P05979). Kind of test: Inhibition of ovine COX1 assessed as PGE2 formation at 50 uM by enzyme immunoassay.
The target of test [3] is Prostaglandin G/H synthase 2 (Homo sapiens) (UniProt P35354). Kind of test: Inhibition of human COX2 assessed as PGE2 formation at 100 uM by enzyme immunoassay.
For test [4] the target is unchanged. The test can be described thus: Inhibition of recombinant human COX2 assessed as PGE2 formation at 100 uM by enzyme immunoassay.
In test [5] the target is T2, Prostaglandin G/H synthase 1 (Ovis aries) (UniProt P05979).
T2 sequence (whole entry): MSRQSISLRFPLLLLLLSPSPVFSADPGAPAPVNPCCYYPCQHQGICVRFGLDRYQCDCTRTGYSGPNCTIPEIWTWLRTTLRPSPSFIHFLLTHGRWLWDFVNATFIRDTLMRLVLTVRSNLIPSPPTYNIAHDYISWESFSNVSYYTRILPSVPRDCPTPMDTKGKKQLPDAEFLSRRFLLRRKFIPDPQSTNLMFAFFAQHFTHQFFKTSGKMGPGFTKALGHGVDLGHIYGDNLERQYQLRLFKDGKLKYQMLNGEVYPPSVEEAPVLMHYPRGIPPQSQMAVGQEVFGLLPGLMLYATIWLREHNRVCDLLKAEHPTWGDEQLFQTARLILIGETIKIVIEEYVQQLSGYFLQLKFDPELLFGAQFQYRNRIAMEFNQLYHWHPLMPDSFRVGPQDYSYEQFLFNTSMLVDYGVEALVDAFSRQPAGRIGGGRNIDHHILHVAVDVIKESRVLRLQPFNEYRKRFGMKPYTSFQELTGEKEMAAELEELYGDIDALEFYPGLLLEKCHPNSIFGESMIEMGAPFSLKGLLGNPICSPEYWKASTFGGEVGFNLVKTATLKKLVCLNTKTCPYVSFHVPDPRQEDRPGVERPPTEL
Kind of test: Reversible binding affinity to ram seminal vesicle COX1 at 300 uM by STD-NMR spectroscopy. In a few lines: (§1)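 STD-NMR of ligand binding to COX-1 (ram seminal vesicle) or COX-2 (sheep placenta) in 80 mM Tris–HCl pH 8.0 with 0.1% Tween 20 and 300 µM DDC. Final mixture was about 3 µM enzyme and 300 µM ligand, added from a 2 mM DMSO-d6 stock. Protein irradiated at -300 Hz with 51 shaped 90° pulses (2.5 s total saturation), 20 ms spin-lock filter, 1024 transients.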

Test [6] addresses T3, Prostaglandin G/H synthase 2 (Ovis aries) (UniProt P79208).
T3 sequence (whole entry): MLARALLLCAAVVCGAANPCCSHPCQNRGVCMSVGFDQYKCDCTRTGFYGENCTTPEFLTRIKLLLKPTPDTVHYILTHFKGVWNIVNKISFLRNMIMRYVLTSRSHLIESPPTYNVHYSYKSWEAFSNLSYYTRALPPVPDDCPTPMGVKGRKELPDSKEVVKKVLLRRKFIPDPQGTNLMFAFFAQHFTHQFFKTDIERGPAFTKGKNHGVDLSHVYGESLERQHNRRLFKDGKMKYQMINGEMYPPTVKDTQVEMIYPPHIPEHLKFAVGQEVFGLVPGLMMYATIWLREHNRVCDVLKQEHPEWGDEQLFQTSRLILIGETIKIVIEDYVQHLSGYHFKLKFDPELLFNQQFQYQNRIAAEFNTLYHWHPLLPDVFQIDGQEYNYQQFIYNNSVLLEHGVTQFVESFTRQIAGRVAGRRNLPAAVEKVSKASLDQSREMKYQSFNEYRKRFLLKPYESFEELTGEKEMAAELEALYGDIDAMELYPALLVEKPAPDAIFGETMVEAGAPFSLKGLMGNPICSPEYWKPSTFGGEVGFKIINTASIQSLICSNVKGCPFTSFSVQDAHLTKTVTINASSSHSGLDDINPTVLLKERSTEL
The test can be described thus: Reversible binding affinity to sheep placenta COX2 at 300 uM by STD-NMR spectroscopy. In a few lines:
as §1

The target in test [7] is T2, Prostaglandin G/H synthase 1 (Ovis aries). Particulars: 1 uM.

Active and inactive are the calls of the source. The rule behind the calls is not given here.

Consider `NS(=O)(=O)c1ccc2[nH]cc(Cc3ccc(Br)cc3)c2c1`, for which the inhibition in test [1] was found to be 23%; in test [2] it was 19%.
Regarding `NS(=O)(=O)c1ccc(Cc2c[nH]c3ccc(Br)cc23)cc1`, the figures for the inhibition in test [1], in test [3] and in test [2] were 22%, 27% and 11%, respectively.
Take `CS(=O)(=O)c1ccc2[nH]c(Cc3ccc(Cl)cc3)c(Cc3ccc(Cl)cc3)c2c1`: the inhibition in test [1] was determined as 24%; in test [2], 25%. In test [4], the inhibition result was “inactive”.
On to `CS(=O)(=O)c1ccc2c(c1)c(Cc1ccc(Br)cc1)cn2C=CCC(F)(F)F` (mixture of isomers), for which the results for the inhibition in test [1], in test [3] and in test [2] were 21%, 19% and 20%, respectively.
Consider `CS(=O)(=O)c1ccc2c(c1)c(Cc1ccc(Cl)cc1)cn2C=CCC(F)(F)F` (mixture of isomers), for which the inhibition in test [3] amounted to 23%; in test [2] it was 11%.
On to `NS(=O)(=O)c1ccc2[nH]c(Cc3ccc(Cl)cc3)c(Cc3ccc(Cl)cc3)c2c1`, for which the inhibition in test [2] worked out at 41%.
In the case of `CS(=O)(=O)c1ccc2c(c1)c(Cc1ccc(Cl)cc1)cn2CC(O)CC(F)(F)F` (stereo not given), the values for the inhibition in test [1], in test [3] and in test [2] were 20%, 34% and 8%, respectively.
Regarding `CS(=O)(=O)c1ccc2[nH]c(Cc3ccc(Br)cc3)c(Cc3ccc(Br)cc3)c2c1`, the inhibition result in test [4] is “inactive”.
For the compound `NS(=O)(=O)c1ccc2[nH]cc(Cc3ccc(F)cc3)c2c1`, the inhibition was found to be 32% in test [1], 20% in test [3] and 40% in test [2]. Also, the outcome in test [5] was Active.
Take `CS(=O)(=O)c1ccc2c(c1)c(Cc1ccc(F)cc1)cn2CC(O)CC(F)(F)F` (stereo not given): the inhibition in test [3] came out at 9%; in test [2], 14%.
On to `NS(=O)(=O)c1ccc2[nH]c(Cc3ccc(F)cc3)c(Cc3ccc(F)cc3)c2c1`, for which the outcome in test [6] was Active. The inhibition in test [2] is 18%.
For the compound `COc1ccc2c(c1)c(CC(=O)O)c(C)n2C(=O)c1ccc(Cl)cc1`, the inhibition in test [7] worked out at 46%.
In the case of `CS(=O)(=O)c1ccc2[nH]cc(Cc3ccc(Br)cc3)c2c1`, the inhibition in test [3] amounted to 26%.
Regarding `CS(=O)(=O)c1ccc2[nH]c(Cc3ccc(F)cc3)c(Cc3ccc(F)cc3)c2c1`, the inhibition entry in test [4] was “inactive”.
Take `NS(=O)(=O)c1ccc2[nH]cc(Cc3ccc(Cl)cc3)c2c1`: the inhibition in test [1] was 32%; in test [3], 31%; in test [2], 21%.
On the same counts, the results for `CS(=O)(=O)c1ccc2c(c1)c(Cc1ccc(Br)cc1)cn2CC(O)CC(F)(F)F` (stereo not given) are 23%, 15% and 12%.
For `NS(=O)(=O)c1ccc2[nH]c(Cc3ccc(Br)cc3)c(Cc3ccc(Br)cc3)c2c1`, the inhibition in test [2] was 35%.
With `CS(=O)(=O)c1ccc2[nH]cc(Cc3ccc(Cl)cc3)c2c1`, the inhibition in test [3] was determined as 24%.
Consider `CS(=O)(=O)c1ccc2c(c1)c(Cc1ccc(F)cc1)cn2C=CCC(F)(F)F` (mixture of isomers), for which the inhibition came to 12% in test [1], 18% in test [3] and 8% in test [2].
